Screening results from PubChem.
Only some compounds are listed: those with a hit (about 4.9% of all), similar ones and a draw of the others.
STAT3 activator: IL-6 driven STAT3 reporter potentiators, primary screen, U3A cells, luciferase, luminescence, MLSCN library | IL-6 STAT3-luciferase reporter; 100% = signal with IL-6 EC80 alone | activation (% of control), % at 5.6 µM | 190,000 compounds, 0.91% hits | AID 871, 2007;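 active = activation above the screen-wide mean of compound activation plus 3 SD, cut at about 130% in these data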
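Assay system – human STAT1-deficient U3A cells with stable STAT3-luciferase reporter · Also added – IL-6 (33 ng/mL) · Schedule – compound 1 h, then IL-6 6 h at 37 °C · Technique – reporter luminescence signal · Evaluation – % activation versus median of IL-6-stimulated wells · Benchmarks – IL-6-only wells as 100% reference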
STAT1 inh: STAT1 signaling inhibitors, primary screen, cell-based, HTS, luciferase reporter; NIH 3T3 STAT1-luciferase reporter, IFN-gamma, luminescence; inhibition, % at 5.5 µM; 200,000 compounds, 0.35% hits;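 active = inhibition above a set limit, the mean inhibition across all tested compounds plus 3 SD, cut at about 34% in these data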
APP 5'UTR act: activators of APP 5'UTR luciferase reporter, primary screen, SH-SY5Y cells; activation, % at 2 µM; SH-SY5Y APP 5'UTR luciferase reporter, luminescence; zero percent = DMSO vehicle wells; 190,000 compounds, 1% hits;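 active = activation above a set limit, based on mean plus 3 SD of controls, cut at about 140% in these data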
STAT1 activator: STAT1 signaling activators, primary screen, cell-based, HTS, luciferase reporter; activation (% of control), % at 5.5 µM; NIH 3T3 STAT1-luciferase reporter, IFN-gamma, luminescence; 100% = IFN-gamma alone, no compound; 200,000 compounds, 2.6% hits; AID 932, 2007;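 active = activation above the screen-wide mean activation plus 3 SD, cut at about 130% in these data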
STAT3 inh: IL-6 driven STAT3 reporter inhibitors, primary screen, U3A cells, luciferase, luminescence, MLSCN library | IL-6 STAT3-luciferase reporter; host cell line lacks STAT1 | 190,000 compounds, 0.89% hits | inhibition, % at 5.5 µM;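 active = inhibition above the mean inhibition across all screened compounds plus 3 SD, cut at about 44% in these data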
NF-kB expr up: activators of NF-kB expression in neurons, primary screen, cell-based, HTS. human neuronal cells, NF-kB reporter expression; active compounds read high. fold change at 12.5 µM. 190,000 compounds, 1.6% hits. AID 1239, 2008; in the data active = fold change above about 3.3
Each line names hits and unclear results; the compound was inactive in the other large screens.

CCOC(=O)c1ccc(N/C=C/C(=O)c2ccc(OC)c(OC)c2)cc1	none
Cc1ccccc1NC(=S)NC1CCN(Cc2ccccc2)CC1	none
CCN(Cc1ccncc1)C(=O)c1cc(Br)cc(Br)c1O	none
COc1cc(C(=O)OCC(=O)NCCN2C(=O)CSC2=O)ccc1OCc1c(C)noc1C	none
Cc1ccc(Cl)cc1N1CCN(C(=O)Cc2ccc(-n3c(=O)[nH]c4ccsc4c3=O)cc2)CC1	none
Cn1c(=S)ccc2ccccc21	none
Cc1ccc(-c2ccc(C3C(C#N)=C(N)Oc4n[nH]c(C)c43)o2)cc1 (stereo not given)	STAT3 activator 136
S=C(Nc1ccc(Br)cc1Cl)Nn1cnnc1	none
Nc1ccccc1Nc1cccc(C(F)(F)F)c1	STAT1 activator 129
O=C(Nc1ccc(F)cc1F)c1csc(-c2cccs2)n1	STAT1 activator 135
Cc1cccc(/C=C\c2nc3ccccc3c(=O)[nH]2)c1	APP 5'UTR act 158, STAT1 activator 144
O=C(OC(C(=O)Nc1cccc(C(F)(F)F)c1)c1ccccc1)C1CCCCC1 (stereo not given)	none
COc1ccccc1C1(CC(=O)N2CCCCC2)CCOC(C(C)C)C1 (stereo not given)	none
NS(=O)(=O)c1ccc(CCNC(=O)COC(=O)/C=C/c2ccc(Cl)cc2)cc1	none
Cc1nn(Cc2c(F)c(F)c(F)c(F)c2F)c(C)c1NC(=O)c1cccc(COc2ccc(Cl)cc2)c1	none
COC(=O)Cc1ccc(NC(=O)c2ccc(C)c(C)c2)cc1	STAT1 activator 133, NF-kB expr up 3.9
O=c1c2[nH]c3ccccc3c2ncn1CCC1=CCCCC1	none
O=C(Nc1cc2ccccc2oc1=O)c1ccccc1	STAT1 inh 76, STAT3 inh 96
Cc1csc(NC(=O)Nc2cccc(Cl)c2)n1	STAT1 activator 134, NF-kB expr up 4.6
C/C(Cc1ccccc1)=N\NC(=O)CNC(=O)c1ccc(C(C)(C)C)cc1	none
O=C(Cn1cnc2ccccc2c1=O)Nc1ccc2c(c1)OCCO2	STAT1 activator 130.5
Cc1cccn2cc(-c3ccc(S(=O)(=O)N4CCOCC4)cc3)nc12	none
O=C(/C=C/c1ccco1)Nc1nc(-c2ccccc2)cs1	STAT1 activator 133
Cc1ccc(NC(=O)CSC2=NN3CCCC(=O)N=C3S2)c(C)c1	NF-kB expr up 3.32 (no result: STAT3 activator, STAT3 inh)
CCn1c(SC)nnc1-c1c[nH]c2ccccc12	none (no result: APP 5'UTR act)
Cc1ccc(NC(=O)c2cc(Cl)nc3ccccc23)cc1	none
NC(=O)C1CCN(c2nc(-c3ccc(Br)cc3)cs2)CC1	STAT1 activator 131
O=C(Nc1nccs1)c1ccc(-c2ccc(Cl)cc2)o1	STAT1 activator 138, NF-kB expr up 6.1
O=C(CSc1ccc(-c2cccc([N+](=O)[O-])c2)nn1)N1CCCC1	none
O=C1OC(c2ccc(Br)cc2)=N/C1=C\N1CCCCC1	STAT1 activator 138
O=[N+]([O-])c1ccc(NC(=S)NCC(c2cccnc2)N2CCOCC2)cc1 (stereo not given)	none
Cn1c(-c2ccccc2)cnc1SCc1nc2ccccc2c(=O)[nH]1	APP 5'UTR act 142, STAT1 activator 134
CCCCN=c1scc(-c2ccc3c(c2)NC(=O)CO3)n1N=C1CCCC1	none
Cc1ccc(-n2ncc3c(SCC(=O)NNC(=O)c4ccco4)ncnc32)cc1	none
COCCCNS(=O)(=O)c1ccc2c(c1)CCN2C(C)=O	none
CC(C)(C)OC(=O)N/N=C/c1ccc(Br)cc1	STAT1 activator 149, NF-kB expr up 4.5
Cc1cc(C(=O)Nc2ccc3c(c2)OCCO3)c(C)o1	STAT1 activator 130, NF-kB expr up 4.6
CC(=O)N(c1ccc(C)cc1)S(=O)(=O)c1ccc(Cl)cc1	none
CCn1c(C)nc2cc(C(=O)N/N=C/c3ccccc3C)ccc21	STAT1 activator 143.2, NF-kB expr up 3.91
CC(C)c1ccc(C(=O)NN2C(=O)C3CCCCC3C2=O)cc1 (stereo not given)	STAT1 activator 144.0
CC1CCN(C(=S)NCCc2ccccc2)CC1	NF-kB expr up 3.37
O=C(Nc1ccccc1NC(=O)c1csnn1)c1csnn1	none
Cc1ccc(Oc2nc(-c3cccnc3)nc3ccccc23)c([N+](=O)[O-])n1	none
CN(C)c1ccc(NC(=O)Nc2cccc(Cl)c2)cc1	APP 5'UTR act 181, STAT1 activator 135, NF-kB expr up 7.2
S=C(Nc1ccc(Cl)cc1)c1sc(N2CCCCC2)nc1N1CCOCC1	none
CCc1ccc(C2CC(c3ccco3)=NN2S(C)(=O)=O)cc1 (stereo not given)	APP 5'UTR act 154.7, STAT1 activator 138.0, NF-kB expr up 4.83
CC(C)C(=O)Nc1ccccc1C(=O)OCC(=O)c1ccc2c(c1)OCCO2	STAT1 activator 139
O=C(OCc1nc2ccccc2s1)c1cccc(S(=O)(=O)N2CCOCC2)c1	STAT3 activator 139, STAT1 activator 130
COc1ccc(C(=O)NCCNc2ccccc2[N+](=O)[O-])cc1	APP 5'UTR act 163, STAT1 activator 148
COc1ccc(N2C(N)=NC(N)=NC2(C)C)cc1	NF-kB expr up 3.9
Cc1cccc(/C(N)=N/OC(=O)COc2ccccc2Cl)c1	STAT1 activator 135
Cc1cc(C(=O)O)c(C)n1-c1ccccc1	none
CCCn1c(NC(=O)c2ccc(Br)cc2)nc2ccccc21	STAT3 activator 134
Cn1c(SCc2ccccc2)nnc1-c1cccs1	none
CSCC[C@H](NC(=O)OC(C)(C)C)c1nnc(SCc2ccc(F)cc2)o1	none
COc1ccc(S(=O)(=O)N2Cc3ccccc3CC2C(=O)Nc2nccs2)cc1OC (stereo not given)	APP 5'UTR act 163
O=C(CSc1cn(Cc2ccccc2)c2ccccc12)Nc1nccs1	STAT1 activator 146.1
Fc1cccc(/C=N/NC(=S)Nc2ccccc2Cl)c1	STAT1 activator 131
CCc1nnc(NC(=O)C2Cc3ccccc3CN2S(=O)(=O)CC)s1 (stereo not given)	none
O=C(/C(=C/c1ccc(Cl)cc1)c1nc2ccccc2[nH]1)c1ccccc1	NF-kB expr up 8
Cc1[nH]c2ccccc2c1/C=N/NC(=O)CCC(=O)Nc1ccccc1	none
CC(C)(C)n1ncc2c(=O)n(CC(=O)NCc3ccccc3)cnc21	APP 5'UTR act 168, STAT1 activator 149
CCOc1ccc(OCc2ccc(C(=O)N3CCOCC3)cc2)cc1	none
Oc1ccccc1N=Cc1ccc[nH]1	none
